Assay results: ChEMBL document CHEMBL4049448, “Development of a Potent Wound Healing Agent Based on the Liver Fluke Granulin Structural Fold” (J Med Chem, 2017)
Calls of active or inactive are those of the source. No cut-off for these calls is given here. Positions of bridges follow the written chain, without caps; N, C: chain ends. Residues, ends and D or L forms follow the SMILES beside them.

Experiments:
NCI-H69 [1] = assay: Induction of human H69 cell growth at 2 uM after 5 to 6 days by real time cell proliferation assay relative to control; format: functional
Summary of the method: (§1)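 H69 SV40-transformed human cholangiocytes, seeded 1500 cells/well in complete media and grown overnight, then washed with PBS and held ≥6 h in low-nutrient medium (0.5% FCS, 1/20 growth factors). Single treatment added at 10× stock. Impedance cell index read hourly for 5−6 days and normalized to pre-treatment. Proliferation ratio taken at day 4 versus control (tropomyosin-derived 20-residue peptide for peptides; thioredoxin for recombinant protein). Two-Way ANOVA with Dunnett's correction.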

[2] = test system: H69 cholangiocyte cell line (Homo sapiens); assay: Induction of human H69 cell growth at 400 nM after 5 to 6 days by real time cell proliferation assay relative to control
NCI-H69 [3] = assay: Cytotoxicity against human H69 cells up to 2 uM after 5 to 6 days by real time cell proliferation assay; format: cell-based
Mus musculus = assay: Wound healing activity in BALB/c mouse assessed as biopsy punch-induced wound closure at 56 pmol administered topically daily as 1.5% methyl cellulose gel for 4 days measured on day 4 post last dose relative to control; format: functional
Summary of the method: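 Female BALB/c mice, 11−12 weeks, 19−23 g, groups of 4−5. Under ip xylazine 16 mg/kg and ketamine 80 mg/kg, a 5 mm biopsy punch made a skin-deep scalp wound (~0.2 cm2). Betadine was applied first. Then 56 pmol in 50 μL 1.5% methylcellulose gel was applied daily, days 0−4. Healing at day 4 expressed relative to PBS vehicle.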

NCI-H69 [4] = assay: Induction of human H69 cell growth at 400 nM after 5 to 6 days by real time cell proliferation assay relative to control; format: functional; summary of the method: as §1
NCI-H69 [5] = assay: Induction of human H69 cell growth up to 2 uM after 5 to 6 days by real time cell proliferation assay; format: functional, cell-based; summary of the method: as §1
NCI-H69 [6] = assay: Induction of human H69 cell growth at 32 nM after 5 to 6 days by real time cell proliferation assay relative to control; format: functional; summary of the method: as §1

For `CC(C)C[C@@H]1NC(=O)CNC(=O)[C@H](CCCNC(=N)N)NC(=O)[C@H](C)NC(=O)[C@@H]2CSSC[C@H](N)C(=O)N3CCC[C@H]3C(=O)N[C@@H](CC(=O)O)C(=O)N3CCC[C@H]3C(=O)N[C@@H](C(C)C)C(=O)N[C@@H](Cc3ccc(O)cc3)C(=O)N[C@@H]([C@@H](C)O)C(=O)N[C@@H](CSSC[C@@H](C(=O)O)NC(=O)CNC(=O)[C@H](Cc3ccc(O)cc3)NC(=O)CNC(=O)[C@H](Cc3cnc[nH]3)NC1=O)C(=O)N[C@@H](CCCNC(=N)N)C(=O)N1CCC[C@H]1C(=O)NCC(=O)N[C@@H](CCC(N)=O)C(=O)N[C@@H]([C@@H](C)O)C(=O)N2` (H-CPDPVYTCRPGQTCARGLHGYGC-OH; disulfide 1-14, 8-23), which Activity (NCI-H69 [1]) is on record?
The Activity was 14 - 25%.

And the Activity [2]?
The Activity was “inactive”.

What about the Activity (NCI-H69 [3]) of the same compound?
The Activity was “Non-Toxic”.

And the Activity (Mus musculus)?
The Activity was 37 - 41%.

With `CC[C@H](C)[C@H](NC(=O)[C@@H]1CCCN1C(=O)[C@H](CCC(N)=O)NC(=O)[C@H](CC(C)C)NC(=O)[C@@H](NC(=O)[C@H](CC(=O)O)NC(=O)[C@@H](N)CCSC)[C@@H](C)O)C(=O)N[C@@H](CCCNC(=N)N)C(=O)N[C@@H](CO)C(=O)N1CCC[C@H]1C(=O)N[C@@H](CO)C(=O)N[C@H]1CSSC[C@@H]2NC(=O)[C@H]([C@@H](C)O)NC(=O)[C@H](CCC(N)=O)NC(=O)CNC(=O)[C@@H]3CCCN3C(=O)[C@H](CCCNC(=N)N)NC(=O)[C@H](CSSC[C@@H](C(=O)N[C@@H](C)C(=O)O)NC(=O)CNC(=O)[C@H](Cc3ccc(O)cc3)NC(=O)CNC(=O)[C@H](Cc3cnc[nH]3)NC(=O)[C@H](CC(C)C)NC(=O)CNC(=O)[C@H](CCCNC(=N)N)NC(=O)[C@H](C)NC2=O)NC(=O)[C@H]([C@@H](C)O)NC(=O)[C@H](Cc2ccc(O)cc2)NC(=O)[C@H](C(C)C)NC(=O)[C@@H]2CCCN2C(=O)[C@H](CC(=O)O)NC(=O)[C@@H]2CCCN2C1=O` (H-MDTLQPIRSPSCPDPVYTCRPGQTCARGLHGYGCA-OH; disulfide 12-25, 19-34) as the compound, how does the Activity (NCI-H69 [1]) read?
The Activity was 14 - 25%.

And the Activity (NCI-H69 [4])?
Its Activity is 9%.

And the Activity (NCI-H69 [3])?
The Activity was “Non-Toxic”.

What about the Activity (Mus musculus) of the same compound?
The Activity was 37 - 41%.

`CSCC[C@H](NC(=O)[C@@H]1CCCN1C(=O)[C@H](C)NC(=O)[C@@H]1CSSC[C@@H]2NC(=O)[C@H]([C@@H](C)O)NC(=O)[C@H](Cc3ccc(O)cc3)NC(=O)[C@H](C(C)C)NC(=O)[C@@H]3CCCN3C(=O)[C@H](CC(=O)O)NC(=O)[C@@H]3CCCN3C(=O)[C@@H](NC(=O)[C@H](CO)NC(=O)[C@@H]3CCCN3C(=O)[C@H](CO)NC(=O)[C@@H](N)CCCNC(=N)N)CSSC[C@H](NC(=O)[C@H]([C@@H](C)O)NC(=O)[C@H](CCC(N)=O)NC(=O)CNC(=O)[C@@H]3CCCN3C(=O)[C@H](CCCNC(=N)N)NC2=O)C(=O)N[C@@H](C)C(=O)N[C@@H](CCCNC(=N)N)C(=O)NCC(=O)N[C@@H](CC(C)C)C(=O)N[C@@H](Cc2cnc[nH]2)C(=O)NCC(=O)N[C@@H](Cc2ccc(O)cc2)C(=O)NCC(=O)N1)C(=O)N[C@@H](CC(=O)O)C(=O)O` (H-RSPSCPDPVYTCRPGQTCARGLHGYGCAPMD-OH; disulfide 5-18, 12-27) was tested. Which Activity [2] did it give?
The Activity was “inactive”.

What about the Activity (Mus musculus) of the same compound?
The Activity was 26 - 41%.

What does the source list for `CC[C@H](C)[C@H](NC(=O)[C@@H](N)C(C)C)C(=O)N[C@@H](Cc1cnc[nH]1)C(=O)N[C@H]1CSSC[C@@H]2NC(=O)[C@H]([C@@H](C)O)NC(=O)[C@H]([C@@H](C)O)NC(=O)CNC(=O)[C@H](CC(=O)O)NC(=O)[C@@H]3CCCN3C(=O)[C@H](CSSC[C@@H](C(=O)N[C@@H](C)C(=O)N3CCC[C@H]3C(=O)N[C@@H](Cc3ccccc3)C(=O)N[C@@H](CO)C(=O)O)NC(=O)[C@H](Cc3ccc(O)cc3)NC(=O)[C@H](Cc3c[nH]c4ccccc34)NC(=O)[C@H](C(C)C)NC(=O)CNC(=O)[C@H](Cc3ccc(O)cc3)NC(=O)[C@@H]3CCCN3C(=O)[C@H](CO)NC(=O)[C@H](CC(C)C)NC(=O)[C@H](C)NC2=O)NC(=O)[C@H]([C@@H](C)CC)NC(=O)[C@H]([C@@H](C)O)NC(=O)[C@H](C)NC(=O)[C@H](C)NC(=O)[C@H](CC(=O)O)NC1=O` (H-VIHCDAATICPDGTTCALSPYGVWYCAPFS-OH; disulfide 4-16, 10-26)?
Activity (NCI-H69 [5]): inactive; Activity (NCI-H69 [6]): 9%
